Measurements published in ChEMBL document CHEMBL2375313, “Synthesis, in vitro antitumor evaluation and DNA-binding study of novel tetrahydroquinolines and some derived tricyclic and tetracyclic ring systems” (Eur J Med Chem, 2013).

Assays:
Format in all cases: functional
[1] = test system: HCT-116; experiment: Cytotoxicity against human HCT116 cells assessed as growth inhibition at 10 uM after 48 hrs by sulphorhodamine B assay; settings: HCT-116, 48 h, read-out: GI
Procedure, shortened: (§1)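 NCI-60 one-dose screen per the NCI Drug Evaluation Branch protocol. Cells given a single 10 µM concentration with 48 h continuous exposure. Growth estimated by sulphorhodamine B protein assay. Result expressed as percentage growth inhibition relative to untreated growth.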

[2] = Cytotoxicity against human colon cancer cells after 48 hrs by sulphorhodamine B assay; settings: Cancer cell lines
[3] = Cytotoxicity against human CNS cancer cells after 48 hrs by sulphorhodamine B assay; settings: Cancer cell lines
[4] = test system: SNB-75; experiment: Cytotoxicity against human SNB75 cells assessed as growth inhibition at 10 uM after 48 hrs by sulphorhodamine B assay; settings: SNB-75, 48 h, read-out: GI; procedure, shortened: as §1
[5] = Cytotoxicity against human non-small cell lung cancer cells after 48 hrs by sulphorhodamine B assay; settings: Cancer cell lines
[6] = Cytotoxicity against human leukemia cells after 48 hrs by sulphorhodamine B assay; settings: Leukemia cell
[7] = test system: HCT-15; experiment: Cytotoxicity against human HCT15 cells assessed as growth inhibition at 10 uM after 48 hrs by sulphorhodamine B assay; settings: HCT-15, 48 h, read-out: GI; procedure, shortened: as §1
[8] = Cytotoxicity against human prostate cancer cells after 48 hrs by sulphorhodamine B assay; settings: Cancer cell lines
[9] = Cytotoxicity against human renal cancer cells after 48 hrs by sulphorhodamine B assay; settings: Cancer cell lines
[10] = test system: IGROV-1; experiment: Cytotoxicity against human IGROV1 cells assessed as growth inhibition at 10 uM after 48 hrs by sulphorhodamine B assay; settings: IGROV-1, 48 h, read-out: GI; procedure, shortened: as §1
[11] = test system: M14; experiment: Cytotoxicity against human M14 cells assessed as growth inhibition at 10 uM after 48 hrs by sulphorhodamine B assay; settings: M14, 48 h, read-out: GI; procedure, shortened: as §1
[12] = test system: HL-60(TB); experiment: Cytotoxicity against human HL-60(TB) cells assessed as growth inhibition at 10 uM after 48 hrs by sulphorhodamine B assay; settings: HL-60, 48 h, read-out: GI
Procedure, shortened: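 NCI-60 one-dose primary screen run to the Drug Evaluation Branch protocol. Cells are exposed to a single 10 µM concentration for 48 h continuously, and growth is read by SRB protein assay. Data are reported as percent growth of treated cells, expressed as % growth inhibition.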

[13] = test system: SF-268; experiment: Cytotoxicity against human SF268 cells assessed as growth inhibition at 10 uM after 48 hrs by sulphorhodamine B assay; settings: SF-268, 48 h, read-out: GI; procedure, shortened: as §1
[14] = test system: MOLT-4; experiment: Cytotoxicity against human MOLT4 cells assessed as growth inhibition at 10 uM after 48 hrs by sulphorhodamine B assay; settings: MOLT-4, 48 h, read-out: GI; procedure, shortened: as §1
[15] = test system: T47D; experiment: Cytotoxicity against human T47D cells assessed as growth inhibition at 10 uM after 48 hrs by sulphorhodamine B assay; settings: read-out: GI; procedure, shortened: as §1
[16] = test system: HT-29; experiment: Cytotoxicity against human HT-29 cells assessed as growth inhibition at 10 uM after 48 hrs by sulphorhodamine B assay; settings: HT-29, 48 h, read-out: GI; procedure, shortened: as §1
[17] = Cytotoxicity against human ovarian cancer cells after 48 hrs by sulphorhodamine B assay; settings: Cancer cell lines
[18] = Cytotoxicity against human breast cancer cells after 48 hrs by sulphorhodamine B assay; settings: Cancer cell lines
[19] = Cytotoxicity against human melanoma cells after 48 hrs by sulphorhodamine B assay; settings: Melanoma cell
[20] = read-out: LC50 (the source's name)

CC1CCCc2c1nc1nc(SCC(=O)c3ccccc3)nc(N)c1c2-c1ccc(Cl)cc1 (configuration not stated)
inhibition of growth at 10 µM [1]: 38.4%
GI50 [2]: > 100 µM
TGI [2]: 86.5 µM
CC50 [2, 20]: > 100 µM
GI50 [3]: 62.3 µM
LC50 [3]: > 100 µM
TGI [3]: 84.1 µM
inhibition of growth at 10 µM [4]: < 10%
GI50 [5]: 46.1 µM
TGI [5]: > 100 µM
CC50 [5, 20]: > 100 µM
GI50 [6]: 34.7 µM
LC50 [6]: 93.3 µM
TGI [6]: 65.1 µM
inhibition of growth at 10 µM [7]: 71.5%
GI50 [8]: 75.5 µM
LC50 [8]: > 100 µM
TGI [8]: > 100 µM
GI50 [9]: 51.8 µM
LC50 [9]: > 100 µM
TGI [9]: > 100 µM
inhibition of growth at 10 µM [10]: < 10%
inhibition of growth at 10 µM [11]: 35%
inhibition of growth at 10 µM [12]: 22%
inhibition of growth at 10 µM [13]: 23.7%
inhibition of growth at 10 µM [14]: 44.6%
inhibition of growth at 10 µM [15]: 72.6%
inhibition of growth at 10 µM [16]: 21.5%
GI50 [17]: 80.6 µM
TGI [17]: 95.5 µM
CC50 [17, 20]: > 100 µM
GI50 [18]: 79.3 µM
TGI [18]: 89.6 µM
CC50 [18, 20]: > 100 µM
GI50 [19]: 58 µM
TGI [19]: > 100 µM
CC50 [19, 20]: > 100 µM

CCSc1nc(N)c2c(-c3ccc(Cl)cc3)c3c(nc2n1)C(C)CCC3 (configuration not stated)
inhibition of growth at 10 µM [1]: 18.8%
inhibition of growth at 10 µM [4]: 33%
inhibition of growth at 10 µM [7]: 18.8%
inhibition of growth at 10 µM [10]: 39%
inhibition of growth at 10 µM [11]: < 10%
inhibition of growth at 10 µM [12]: < 10%
inhibition of growth at 10 µM [13]: < 10%
inhibition of growth at 10 µM [14]: 32.5%
inhibition of growth at 10 µM [15]: 39.5%
inhibition of growth at 10 µM [16]: 27.7%
